Several values for one entry are separate records, joined by “and”; a condition that tells them apart may be missing. Equal values may be shown once. Entries after “also recorded” stand apart in the source; their conditions may differ.
How the values were obtained:
[1] = tested on: CHIP in BT474 breast cancer cells; test: Quantitative Western blot: CHIP in BT474 cells after 17-AAG; type: cell-based; conditions: BT474, 0.178 µM 17-AAG, 7 or 14 hours; CHIP monomer; constant versus normal
How it was run: (§1)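 BT474 cells, seeded overnight, were exposed to 0.178 µM test compound (Hsp90 inhibitor) for 7 or 14 h; untreated cells were harvested at 15 h. Cells were counted, then lysed in SDS buffer. Extract from 35,000 cells (Hsp70, Hsp90, HOP) or 70,000 cells (CHIP) was blotted with ECL detection against a linear purified-protein calibration series. Values were converted via cell number and a cell volume of 3.5×10⁻⁶ µl.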

[2] = tested on: HOP in BT474 breast cancer cells; test: Quantitative Western blot: HOP in BT474 cells after 17-AAG; type: cell-based; conditions: BT474, 0.178 µM 17-AAG, 7 or 14 hours; HOP monomer; same as normal
How it was run: as §1

[3] = tested on: Hsp90 in BT474 breast cancer cells; test: Quantitative Western blot: Hsp90 in BT474 cells after 17-AAG; type: cell-based; conditions: BT474, 0.178 µM 17-AAG, 7 or 14 hours; Hsp90 dimer; same as normal
How it was run: as §1

Hsp90 [4] = conditions: ref [32]; cited from earlier work
[5] = tested on: HER2 in BT474 breast cancer cells; test: Western blot: HER2 in BT474 cells after 17-AAG; type: cell-based; conditions: BT474, 0.178 µM 17-AAG, 7 or 14 hours; qualitative, GAPDH loading control
[6] = tested on: Hsp70 in BT474 breast cancer cells; test: Quantitative Western blot: Hsp70 in BT474 cells after 17-AAG; type: cell-based; conditions: BT474, 0.178 µM 17-AAG, 7 or 14 hours; ~10 µM (monomer) under normal conditions
How it was run: as §1

HER2/neu = conditions: Hsp90 inhibition in cells; CHIP-dependent; ref [17]; cited from earlier work
CHIP [7] = target: T1, CHIP (Homo sapiens, UniProt Q9UNE7); test: ITC: C-terminal peptides of Hsp70 or Hsp90; type: binding; conditions: dimer and tetramer species of CHIP, data not shown
T1 sequence (Q9UNE7 1-303): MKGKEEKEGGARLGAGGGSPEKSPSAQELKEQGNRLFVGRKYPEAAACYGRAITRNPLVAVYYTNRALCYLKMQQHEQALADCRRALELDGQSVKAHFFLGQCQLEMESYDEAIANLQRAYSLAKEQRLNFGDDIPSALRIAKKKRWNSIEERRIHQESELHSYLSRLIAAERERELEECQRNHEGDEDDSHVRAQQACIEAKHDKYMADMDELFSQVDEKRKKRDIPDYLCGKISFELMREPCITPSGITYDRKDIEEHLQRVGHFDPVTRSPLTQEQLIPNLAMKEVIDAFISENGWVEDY

Hsp70 and Hsp90 = conditions: ref [18], cited from earlier work
[8] = tested on: Hsp90-dependent client proteins; conditions: CFTRΔF508 and wild-type CFTR; ref [36]; cited from earlier work
CHIP [9] = target: T1, CHIP; type: biochemical; conditions: discussion summary
How it was run: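 Reactions contained 0.091 µM human UBE1, 20 µM UbcH5c, 20 µM CHIP, 100 µM Hsp70 T13G ±188 µM model client peptide. Buffer: 50 mM Tris pH 7.4, 150 mM KCl, 10 mM NaCl, 3 mM MgCl2, 10 mM ATP, 0.1 mM βME. Preincubated 30°C ~10 min, started with 0.5 mM ubiquitin. Timed aliquots ran on Coomassie SDS-PAGE; ubiquitin per CHIP monomer fitted linearly early (slope = rate); three independent experiments, SD.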

CHIP [10] = conditions: 'normal' non-Hsp90 inhibited cells, cycloheximide; ref [17]; cited from earlier work
Hsp90 [11] = test: Competition pull-down: HOP versus GST-CHIP for Hsp90; type: binding
How it was run: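 GST-CHIP (10 µM) and His6-Hsp90 (10 µM), or subsets as controls, were mixed with 3–30 µM His6-HOP in 50 mM Tris pH 7.4, 10 mM NaCl, 5 mM βME. Mixtures were held on ice ~10 min, then rotated with glutathione agarose at 4°C for 1 h and washed 4×. Bound protein was eluted in SDS buffer and resolved by Coomassie SDS-PAGE.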

Hsp90 [12] = test: Control Ni-NTA pull-down of HOP by His6-Hsp90; type: binding; conditions: 20 µM His6-Hsp90, 20 µM HOP without His6-tag, 150 mM KCl, 3 mM MgCl2, Ni-NTA, 4°C
Hsp70 = conditions: ref [35]; cited from earlier work
Hsp90 [13] = conditions: human Hsp90; ref [19]; cited from earlier work

Compound: C=CCNC1=C2C[C@@H](C)C[C@H](OC)[C@H](O)[C@@H](C)/C=C(\C)[C@H](OC(N)=O)[C@@H](OC)/C=C\C=C(/C)C(=O)NC(=CC1=O)C2=O [17-AAG]
- CHIP concentration upon 17-AAG treatment [1]: ~ 0.1 µM
- HOP level upon 17-AAG treatment [2]: ~ 3 µM
- Hsp90 level upon 17-AAG treatment [3]: ~ 5 µM
- binding to Hsp90 (in words) (Hsp90 [4]): binds to the ATP binding pocket and renders the chaperone unable to facilitate client protein folding process
- HER2 levels upon 17-AAG treatment (in words) [5]: decrease in HER2 levels
- total Hsp70 cellular concentration upon 17-AAG treatment [6]: 39 µM and ~ 39 µM
- degradation of HER2/neu (in words) (HER2/neu): client proteins such as the oncoprotein HER2/neu undergo rapid CHIP-dependent degradation; also recorded: rapid degradation of the Hsp70/Hsp90 client protein HER2/neu

Compound: COC1=C2C[C@@H](C)C[C@H](OC)[C@H](O)[C@@H](C)/C=C(\C)[C@H](OC(N)=O)[C@@H](OC)/C=C\C=C(/C)C(=O)NC(=CC1=O)C2=O [geldanamycin]
- degradation of HER2/neu (in words) (HER2/neu): rapid degradation of the Hsp70/Hsp90 client protein HER2/neu

Compound: Carboxyl terminus of Hsc70-interacting protein [CHIP]
- binding of both CHIP oligomeric species to Hsp70 (in words) (CHIP [7]): both oligomeric species of CHIP bind Hsp70 with the same binding affinity and stoichiometry
- effect of CHIP over-expression on Hsp70 levels (in words) (Hsp70 and Hsp90; over-expression of CHIP): decrease in Hsp70 levels
- effect of CHIP on half-life of Hsp70 and Hsp90 (in words) (Hsp70 and Hsp90): greatly decreased the half-life of both Hsp70 and Hsp90, with degradation of Hsp70 being more pronounced
- degradation of CFTR on increase in CHIP concentration (in words) [8]: leads to degradation of a cystic fibrosis causing mutant of Hsp70/Hsp90 client protein CFTR, CFTRΔF508; also recorded: also leads to degradation of wild-type CFTR
- rate of ubiquitination at substrate concentrations much above KM (CHIP [9]): ~ 0.1 ubiquitin molecules attached/CHIP monomer/minute

Compound: HER2: oncoprotein, Hsp70/Hsp90 client protein
- half life of HER2 in normal cells (CHIP [10]): less than 1 hour

Compound: Hsp70/Hsp90 organizing protein [HOP]
- competition with CHIP for binding to Hsp90 (in words) (Hsp90 [11]; 3-30 µM His6-HOP, 10 µM GST-CHIP, 10 µM His6-Hsp90, 50 mM Tris pH 7.4, 10 mM NaCl, 5 mM βME, 4°C 1 hour, glutathione agarose): CHIP does not pull-down HOP through Hsp90, but that HOP and CHIP compete for binding to Hsp90; also recorded: HOP is competing with CHIP for binding to Hsp90
- binding of HOP to CHIP, control (in words) (Hsp90 [11]; control lanes, glutathione agarose pull-down with GST-CHIP): HOP does not bind to CHIP
- pull-down of HOP by Hsp90 (in words) (Hsp90 [12]): the HOP and Hsp90 interaction is stable; also recorded: HOP does not bind non-specifically to the resin but binds to Hsp90

Compound: Hsp70: heat shock induced monomeric molecular chaperone; recombinant His6-Hsp70
- kcat for client peptide stimulated hydrolysis of ATP by Hsp70 (Hsp70): 0.0017 to 0.005 s⁻¹

Compound: Hsp90: heat shock induced homo-dimeric molecular chaperone; recombinant His6-Hsp90β
- kcat of ATP hydrolysis by Hsp90 (Hsp90 [13]): ~ 0.09 min^−1
